The nature of series [1]: Inhibition of CD40L, IFN-gamma and IL18 mixture-induced IL6 production in mouse DC-B cells after 18 to 24 hrs by fluorescence immunoassay. It is filed as functional, cell-based. The method, boiled down:
(§1)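 DC-B cells grown in GM-CSF (20 ng/mL) medium and passaged every 48 h. Cells were mixed with compound in low-serum assay medium (0.4% DMSO) and stimulated with murine CD40L 2 ng/mL, IL-18 40 ng/mL and IFN-gamma 20 ng/mL (final). Incubation was 18–24 h at 37 °C, 5% CO2. Supernatant IL-12p40 or IL-6 was measured by europium sandwich immunoassay (biotinylated detection antibody, Eu-streptavidin, 615 nm). Ten concentrations were tested, in triplicate, and results were expressed as percent of control versus concentration.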

The nature of series [2]: Inhibition of CD40L, IFN-gamma and IL18 mixture-induced IL12p40 production in mouse DC-B cells after 18 to 24 hrs by fluorescence immunoassay. The class given is functional, cell-based. The method, boiled down: as §1
Series [3] can be described thus: Cytotoxicity against CD40L, IFN-gamma and IL18 mixture-stimulated mouse DC-B cells at <100 nM after 18 hrs by CellTiter-Glo assay. It is filed as cell-based. In a few lines: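 Murine dendritic cell line DC-B treated with test compound, then stimulated as in the cytokine assay (mouse CD40L, IL-18, IFN-gamma) and incubated 18 h. CellTiter-Glo reagent added in volume equal to the culture. Plates shaken 2 min to lyse cells, then left 10 min without shaking. Luminescence read on a microplate reader.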

A further series is filed under the species Mus musculus. Nature of the series: Inhibition of CD40L, IFN-gamma and IL18 mixture-induced IL12p40 production in mouse DC-B cells at 10 uM after 18 to 24 hrs by fluorescence immunoassay. The class given is functional, cell-based.

Each structure is given as a SMILES string. Calls of active or inactive are those of the source. No cut-off for these calls is given here. Bounds are passed on as bounds.

Take `Oc1ccc(Br)cc1CNc1cc(Cl)cc(Cl)c1`: the IC50 in series [1] was 1700 nM; in series [2], 2700 nM. Also, in series [3], the Activity entry was “Non-toxic”.
For `O=C(Nc1cc(Cl)cc(Cl)c1)c1ccc([N+](=O)[O-])cc1O`, in that order: 250 nM, 320 nM and “Non-toxic”.
For `O=C1c2cccc(O)c2C(=O)N1c1cc(Cl)cc(Cl)c1`, in that order: more than 10000 nM, more than 10000 nM and “Non-toxic”.
On to `O=C(Nc1cccc(Cl)c1)c1ccccc1O`, for which the IC50 is more than 10000 nM in series [1] and 5100 nM in series [2]. Further, the Activity result in series [3] is recorded as “Non-toxic”.
The corresponding values for `O=C(Nc1cc(Cl)c(Cl)cc1Cl)c1ccccc1O` are more than 10000 nM, 45 nM and “Non-toxic”.
The corresponding values for `O=C(Nc1cc(C(F)(F)F)cc(C(F)(F)F)c1)c1ccccc1O` are 740 nM, 120 nM and “Non-toxic”.
Take `Cc1cc(C)cc(NC(=O)c2ccccc2O)c1`: the IC50 in series [1] and in series [2] was more than 10000 nM each time. Moreover, the Activity entry in series [3] is “Non-toxic”.
`O=C(Nc1cc(C(F)(F)F)ccc1Cl)c1ccccc1O`: the results for the IC50 in series [1] and in series [2] were 1800 nM and 200 nM, respectively. Also, the Activity result in series [3] is “Non-toxic”.
Turning to `O=C(Nc1cc(Cl)cc(Cl)c1)c1cc([N+](=O)[O-])ccc1O`, the IC50 was 170 nM in series [1] and 410 nM in series [2]. Further, the Activity result in series [3] is given as “Non-toxic”.
The corresponding values for `O=c1oc2cc(Cl)ccc2c(=O)n1-c1cc(C(F)(F)F)cc(C(F)(F)F)c1` are 350 nM, 280 nM and “Non-toxic”.
With `O=C(Nc1ccc(Cl)c(Cl)c1)c1cc(Cl)ccc1O`, the IC50 in series [1] and in series [2] was 130 nM each time. For the same compound, the Activity result in series [3] was “Non-toxic”.
For the compound `CN(C(=O)c1ccccc1O)c1cc(Cl)cc(Cl)c1`, the IC50 in series [1] and in series [2] was more than 10000 nM in each case. Moreover, the Activity result in series [3] is listed as “Non-toxic”.
`O=C(Nc1cc(Cl)cc(Cl)c1)c1cc(Br)ccc1O`: the IC50 in series [1] was determined as 300 nM; in series [2], 13 nM. Moreover, in series [3], the Activity result was “Non-toxic”.
In the case of `O=C(Nc1cc(Cl)cc(Cl)c1)c1ccccc1OCc1ccccc1`, the IC50 in series [1] and in series [2] was more than 10000 nM each time. The result in the series listed under Mus musculus was inactive. The Activity result in series [3] was “Non-toxic”.
As to `O=C(Nc1cc(Cl)cc(Cl)c1)c1ccccc1O`, the IC50 in series [1] is more than 10000 nM; in series [2], 13 nM. Moreover, in series [3], the Activity result is listed as “Non-toxic”.
In the case of `O=C(O)CN(C(=O)c1ccccc1O)c1cc(Cl)cc(Cl)c1`, the IC50 in series [1] and in series [2] was more than 10000 nM throughout. For the same compound, the Activity result in series [3] is on record as “Non-toxic”.
On to `O=C(Nc1ccc(O)cc1)c1ccccc1O` [OSALMID], for which the IC50 in series [1] and in series [2] was more than 10000 nM throughout. Besides, the Activity result in series [3] is given as “Non-toxic”.
With `O=C(Nc1cc(Cl)c(Cl)cc1Cl)c1cc(Br)ccc1O`, the IC50 amounted to 640 nM in series [1] and 74 nM in series [2]. Further, the Activity result in series [3] is recorded as “Non-toxic”.
The corresponding values for `O=C(Nc1ccccn1)c1ccccc1O` are more than 10000 nM, more than 10000 nM and “Non-toxic”.
For `O=C(Nc1cc(Cl)cc(Cl)c1)c1ccccc1NS(=O)(=O)c1ccc(Cl)c([N+](=O)[O-])c1`, in that order: 220 nM, 240 nM and “Non-toxic”.

The record behind these values is ChEMBL document CHEMBL1151787, “Salicylanilides: selective inhibitors of interleukin-12p40 production” (Bioorg Med Chem, 2008).
